Test [1] is described as follows: inhibitors of TNFa-induced NFkB p65 translocation, primary screen, imaging, HUVEC, MLSMR starter and 10KST1 sets (AID 438).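 Further: compound added about 3h40 before a 20 min TNFalpha stimulation.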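 On inhibition: signal is the nuclear over cytoplasmic p65 intensity ratio per well.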 The conditions noted are these: HUVEC TNFa-induced p65 nuclear translocation; cell count: measured here: nuclei count (cytotoxicity indicator), at 2.08 µM; inhibition: at 2 µM, stronger effect = higher value, 0% TNFa-plus-vehicle, 100% no-TNFa wells.
A short description of test [2]: reduction of polyQ htt aggregates in cells – imaging, exon1htt(103Q)mCFP cells, high-content imaging, primary screen (AID 483;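 active means visual image review flags a hit and inhibition of aggregation exceeds 20%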;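 further: compound exposure lasted 3 days before fixation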;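 on nuclei count: percent of the per-plate median nuclei count of sample wells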). The conditions noted are these: exon1htt(103Q)mCFP cell line, aggregate imaging, at 2 µM; inhibition of aggregation: stronger effect = higher value; nuclei count: measured here: cell count, toxicity.
A short description of test [3]: endothelial E-selectin expression blockers – imaging, HUVEC, immunofluorescence, MLSMR starter and 10KST1 sets, primary screen (AID 487;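 active means visually confirmed hit in the image check and inhibition above 20%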;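 on inhibition: signal is fraction of cell area covered by stained E-selectin grains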;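 on nuclei count: 100% = median nuclei count of all wells on the same plate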). The conditions noted are these: HUVEC TNFalpha-induced E-selectin immunofluorescence imaging, at 2 µM; inhibition: stronger effect = higher value; nuclei count: measured here: cell number, toxicity.
For test [4], the target named is Voltage-gated potassium channel subunit beta-2 (Rattus norvegicus) (UniProt P62483). Nature of the test: inhibitors of rat Kvbeta2 reductase activity – biochemical, NADPH fluorescence, primary screen (AID 622;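 active means fluorescence slope higher than the sample average by over 3 SD, cut at about -0.22 in these data, passing the limit was not always enough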;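 further: slope of raw intensity against log time taken from 70 to 1610 s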). As to conditions: recombinant KvBeta, 4-cyanobenzaldehyde reduction, at 10 µM, stronger effect = higher value.
Chain of Voltage-gated potassium channel subunit beta-2 (Rattus norvegicus) (P62483 whole entry, looked up): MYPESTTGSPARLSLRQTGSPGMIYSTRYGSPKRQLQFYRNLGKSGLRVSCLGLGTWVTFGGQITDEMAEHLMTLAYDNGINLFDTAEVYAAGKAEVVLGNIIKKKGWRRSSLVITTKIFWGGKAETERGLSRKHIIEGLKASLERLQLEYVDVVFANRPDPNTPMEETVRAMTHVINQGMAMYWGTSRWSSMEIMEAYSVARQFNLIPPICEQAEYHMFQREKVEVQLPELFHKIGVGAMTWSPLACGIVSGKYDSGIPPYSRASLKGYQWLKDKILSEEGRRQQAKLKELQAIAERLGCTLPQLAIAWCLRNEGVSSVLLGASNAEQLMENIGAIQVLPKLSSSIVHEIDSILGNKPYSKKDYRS
For test [5] the target is unchanged. The experiment in a line: enhancers of rat Kvbeta2 NADPH turnover – biochemical, NADPH fluorescence, primary screen (AID 623;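 active means NADPH fluorescence slope more negative than the mean of all samples by about 3 SD, 99.7% confidence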;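 further: fluorescence intensity change per second fitted from 20 to 320 s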). The conditions noted are these: Recombinant KvBeta, NADPH fluorescence decrease slope, 10 min; at 10 µM; stronger effect = lower value.
The target in test [6] is Muscarinic acetylcholine receptor M4 (Homo sapiens) (UniProt P08173). Nature of the test: M4-linked GIRK flux change, two-sided – cell-based, HEK293 M4/GIRK, thallium flux, BTC-AM, M4 allosteric agonist project, primary screen (AID 625;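 active means fluorescence slope after compound addition differing from the mean of all tested samples at 99.7% confidence, mostly higher but some lower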;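 further: thallium influx through GIRK channels coupled to M4 in HEK293 cells with BTC-AM dye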). The conditions noted are these: at 10 µM, actives lie on both sides. The method, boiled down: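 Material: M4/GIRK1/GIRK2 stable HEK293 cell line. Medium: pH 7.3 thallium assay buffer. Dosing: single compound concentration, 10 µM final. Schedule: 1 h dye loading, 2 min kinetic read. Measured by: kinetic fluorescence with BTC-AM dye. Read-out: post-addition slope, 15–24 s, of baseline-normalized fluorescence. Benchmarks: carbachol and DMSO controls.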
Chain of Muscarinic acetylcholine receptor M4 (Homo sapiens) (P08173 whole entry, looked up): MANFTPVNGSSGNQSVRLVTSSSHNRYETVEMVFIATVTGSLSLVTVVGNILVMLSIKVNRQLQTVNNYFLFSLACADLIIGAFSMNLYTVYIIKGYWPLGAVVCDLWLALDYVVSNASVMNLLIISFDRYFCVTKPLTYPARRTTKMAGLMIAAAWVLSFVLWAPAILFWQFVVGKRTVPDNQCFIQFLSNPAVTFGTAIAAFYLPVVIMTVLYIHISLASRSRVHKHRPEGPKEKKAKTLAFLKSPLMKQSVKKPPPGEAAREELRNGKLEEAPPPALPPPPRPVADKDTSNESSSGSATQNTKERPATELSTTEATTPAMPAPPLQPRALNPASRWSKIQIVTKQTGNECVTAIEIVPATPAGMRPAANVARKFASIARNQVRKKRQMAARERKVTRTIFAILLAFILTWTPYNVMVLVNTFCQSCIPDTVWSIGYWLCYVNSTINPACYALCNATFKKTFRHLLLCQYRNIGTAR

The nature of test [7]: blockers of RIG-like receptor reporter activation – cell-based, Sendai virus stimulus, luciferase, 10K MLSCN set, TLR/RLR signaling modifier project, primary screen (AID 602276;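 active means inhibition at or above 50% at 10 µM; inactive means inhibition below 50%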;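 further: firefly luciferase from ISG56 promoter only with Renilla not read in this screen; 0% = Sendai virus plus DMSO and 100% = medium plus DMSO without virus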). As to conditions: HEK293 RL24 IRF3 luciferase reporter, at 10 µM, stronger effect = higher value.
Test [8] is described as follows: TLR3 IRF3 reporter activation blockers – cell-based, poly I:C stimulus, luciferase, 10K MLSCN set, primary screen (AID 602277;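 active means inhibition of the reporter signal at or above 50%; inactive means inhibition below 50%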). As to conditions: HEK293-TLR3 RL24 IRF3 luciferase reporter, at 10 µM, stronger effect = higher value. For orientation: In a reporter assay the amount or activity of a reporter protein is the signal.
The target in test [9] is Alpha-2C adrenergic receptor (Homo sapiens) (UniProt P18825). Nature of the test: compounds altering alpha2C-coupled GIRK flux – cell-based, HEK293 alpha2C/GIRK1/2, thallium flux, primary screen (AID 624;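 active means fluorescence slope after compound addition differing from the mean of all screened samples at 99.7% confidence, in either direction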;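 further: slope of fluorescence ratio to pre-addition baseline per second over 15 to 24 s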). As to conditions: thallium flux BTC fluorescence, at 10 µM, actives lie on both sides.
Chain of Alpha-2C adrenergic receptor (Homo sapiens) (P18825 whole entry, looked up): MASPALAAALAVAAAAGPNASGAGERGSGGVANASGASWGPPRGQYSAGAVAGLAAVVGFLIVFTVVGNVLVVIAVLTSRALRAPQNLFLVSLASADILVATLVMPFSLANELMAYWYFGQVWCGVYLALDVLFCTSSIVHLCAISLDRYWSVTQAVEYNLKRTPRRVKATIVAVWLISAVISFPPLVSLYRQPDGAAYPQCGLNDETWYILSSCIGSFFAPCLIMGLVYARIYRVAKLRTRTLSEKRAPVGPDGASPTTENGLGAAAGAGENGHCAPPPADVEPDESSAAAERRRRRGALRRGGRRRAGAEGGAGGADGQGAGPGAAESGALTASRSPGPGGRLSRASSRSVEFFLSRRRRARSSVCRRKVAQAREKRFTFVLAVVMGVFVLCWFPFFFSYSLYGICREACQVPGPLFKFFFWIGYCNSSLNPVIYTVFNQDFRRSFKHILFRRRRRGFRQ
A short description of test [10]: inhibitors of larval lipid processing in zebrafish, primary screen, whole organism, PED6 fluorescence, gall bladder and intestine (AID 686;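 active means a full or partial loss of lipid-probe fluorescence in the fish gall bladder, intestine or both, judged by eye; inactive means no fluorescence loss, or compound toxic to the fish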;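 further: larvae 5 to 7 days old with five fish per well; signal comes from phospholipase A2 cleavage of quenched PED6 carried via bile; overnight exposure to compound and PED6 before scoring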). The conditions noted are these: Zebrafish larvae PED6 lipid processing, fluorescence scoring; screened at 20 µM (by protocol). Summed up:
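System: live zebrafish larvae aged 5-7 days, whole organism; measure: graded gall bladder and intestinal fluorescence inhibition per well; incubation: overnight exposure; reagent: ingested quenched lipid PED6 at 100 nM; signal: By-eye fluorescence microscopy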

In general, inhibition refers to the change of the read-out against control, counted positive when it falls.

Activity calls are given as the source filed them.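 How the source made its calls, unless noted: active means inhibition above 20% together with a positive visual image hit; inconclusive means visual image hit but inhibition not above 20%; inactive means no visual image hit.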

On to `COCCCNC(=O)C(Cc1ccccc1)NS(=O)(=O)c1ccc2c(c1)c(=O)n(C)c(=O)n2C` (configuration not stated), for which the cell count in [1] worked out at 561. Moreover, the inhibition in [1] was -2.5% (inactive); in test [3], -10.2% (inactive); in [7] it was -1.6% (inactive); in test [8], 19.2% (inactive). Moreover, the inhibition of aggregation in test [2] was 42.3% (active). For the same compound, the nuclei count in test [2] turned out to be 94.5%; in test [3], 117%. Also, the fluorescence slope in test [4] was -0.468 (inactive); in test [6], 0.00611 (inactive). In addition, the NADPH fluorescence slope in [5] was -8e-06 (inactive).
Take `Cc1ccc(Cn2nnc3c(=O)[nH]c(C4CCN(S(=O)(=O)c5ccc(F)cc5)CC4)nc32)cc1`: in test [1], the cell count was determined as 436. The inhibition was 9.4% (inactive) in test [1], 0.788% (inactive) in test [7] and -11.3% (inactive) in test [8]. Also, in test [2], the inhibition of aggregation is 11.5% (inactive). The values for the nuclei count in test [2] and in test [3] were 107% and 153%, respectively. The fluorescence slope was -0.584 (inactive) in test [4] and 0.00687 (inactive) in [6]. Further, the NADPH fluorescence slope in [5] is 1.2e-05 (inactive).
Consider `Cc1cccc(C)c1OCc1nnc2c3cnn(C)c3ncn12`, for which the cell count in [1] is 456. The inhibition in [1] is 8.1% (inactive); in test [3] it was -299% (inactive); in test [7] it was -9.31% (inactive); in [8], -26.9% (inactive). For the same compound, the inhibition of aggregation in [2] was -5.7% (inactive). Also, the nuclei count in [2] was 97.5%; in test [3], 125%. Moreover, the fluorescence slope was -0.533 (inactive) in test [4] and 0.0037 (inactive) in test [6]. In test [5], the NADPH fluorescence slope is -0.000169 (inactive).
`CCC(C)NC(=O)c1cc(-c2ccc(OC)cc2)on1` (configuration not stated): in [1], the cell count was 689. For the same compound, the inhibition in [1] was -15.5% (inactive); in test [3], 13.2% (inactive); in test [7], -45.5% (inactive); in [8], -170% (inactive). Moreover, in [2], the inhibition of aggregation is 1.3% (inactive). Further, the nuclei count in [2] was 101%; in [3], 108%. For the same compound, the fluorescence slope is -0.286 (inactive) in [4] and 0.00668 (inactive) in [6]. Moreover, the NADPH fluorescence slope in test [5] is -1.4e-05 (inactive).
`COCCCNCC(=O)Nc1ccc(OC(F)(F)F)cc1`: the cell count in test [1] amounted to 363. Further, the inhibition is 14.4% (inactive) in [1], -4.19% (inactive) in test [7] and -0.468% (inactive) in test [8]. Besides, the inhibition of aggregation in test [2] was -4.3% (inactive). Further, the nuclei count came out at 89.5% in [2] and 119% in test [3]. In [4], the fluorescence slope is -0.403 (inactive). Moreover, the NADPH fluorescence slope in [5] is -4.5e-05 (inactive). The slope in test [9] was 0.00627 (inactive). In addition, the compound was called inactive in test [10].
Take `COC(=O)COc1nc(C)c(Br)c(OC)n1`: the cell count in test [1] came out at 367. For the same compound, the inhibition in test [1] was 2.4% (inactive); in test [3], -89.5% (inactive); in [7] it was 15.8% (inactive); in [8], 17.1% (inactive). In addition, the inhibition of aggregation in [2] was -14% (inactive). Moreover, the nuclei count in test [2] turned out to be 96.9%; in test [3], 110%. Also, the fluorescence slope in test [4] is -0.615 (inactive); in test [6] it was 0.00344 (inactive). Also, the NADPH fluorescence slope in test [5] was -1.6e-05 (inactive).
Turning to `CCn1c(=O)cc(SCC(=O)NCCN2CCN(Cc3ccccc3)CC2)c2ccccc21`, in test [1], the cell count came to 478. The inhibition in [1] was 4.3% (inactive); in test [3] it was 14.7% (inactive); in [7], 16.8% (inactive); in test [8] it was 47.8% (inactive). In addition, the inhibition of aggregation in test [2] was 21.3% (inactive). Further, the nuclei count in test [2] came out at 93.3%; in test [3], 108%. Also, the fluorescence slope in test [4] is -0.559 (inactive); in test [6] it was 0.00537 (inactive). Moreover, the NADPH fluorescence slope in test [5] was 3.3e-05 (inactive).
Consider `Cc1ccc(-n2ncc3c(=O)n(CC(=O)NC4CCCCC4)cnc32)cc1C`, for which the cell count in test [1] was determined as 281. The inhibition in test [1] was -0.3% (inactive); in [3] it was -3.3% (inactive); in test [7] it was 13.5% (inactive); in test [8], 15.1% (inactive). In addition, the inhibition of aggregation in test [2] was 4.3% (inactive). The nuclei count in [2] came out at 96.7%; in test [3], 106%. The fluorescence slope in [4] is -0.575 (inactive); in test [6] it was 0.00615 (inactive). Besides, the NADPH fluorescence slope in test [5] was 2.2e-05 (inactive).

(Values after PubChem BioAssay.)
